The record followed here is ChEMBL document CHEMBL1125363, “Novel piperidine sigma receptor ligands as potential antipsychotic drugs” (J Med Chem, 1992).

The species entered for assay [1] is Rattus norvegicus. Nature of the assay: The compound was tested for blocking the rotation induced by (+)-SKF 10047 in brain-lesioned rats. The assay is classed as functional. The procedure, abridged: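 Rats with brain lesions were challenged with (+)-SKF 10047 to induce rotation. The test compound was given orally to block rotation. Reported as the ED50 in mg/kg po.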

The species named for assay [2] is Rattus norvegicus. Kind of assay: Oral potency tested using 5HTP induced head twitch test. The assay is classed as functional.
Assay [3] is filed under the species Mus musculus. Kind of assay: Oral potency tested using apomorphine induced climbing test. The assay is classed as functional.
The species named for assay [4] is Mus musculus. Kind of assay: Oral potency tested by using anti-mescaline test. The assay is classed as functional. The procedure, abridged:
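Mice; mescaline was given to evoke hallucinogen-type behaviour, and the test compound was dosed orally to antagonise it. Potency is the ED50 in mg/kg po. Some ED50s are the average of three measurements.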

The nature of assay [5]: (§1) Oral potency by using Anti aggression test. The assay is classed as functional. A digest of the protocol:
(§2)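 Mice were held in prolonged isolation, then exposed to intruders. The aggressive response was scored after oral dosing of the test compound. Potency is the ED50 in mg/kg po.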

Assay [6] addresses T1, Serotonin 2 (5-HT2) receptor (Mus musculus, UniProt Q02152+P34968+P35363). Nature of the assay: In vitro binding affinity for serotonin 5-hydroxytryptamine (5-HT) 2 receptors. The assay is classed as protein assay.
In assay [7] the target is T2, D(2) dopamine receptor (Mus musculus, UniProt P61168). Kind of assay: In vitro binding affinity towards dopamine receptor D2.
In assay [8] the target is Sigma non-opioid intracellular receptor 1 (Mus musculus, UniProt O55242). Kind of assay: In vitro binding affinity for the mouse sigma opioid receptor.
Another assay concerns the target D(1A) dopamine receptor (Mus musculus, UniProt Q61616). Kind of assay: The compound was tested in vitro for its binding affinity towards dopamine receptor D1.
Assay [9] is filed under the species Mus musculus. Nature of the assay: Oral potency by using Anti aggression test.
Assay [10] is filed under the species Mus musculus. The assay is described as §1. The assay is classed as functional. A digest of the protocol:
as §2

In assay [11] the target is T1, Serotonin 2 (5-HT2) receptor. Nature of the assay: The compound was tested in vitro for its binding affinity towards 5-hydroxytryptamine 2 receptor. The assay is classed as protein assay.
Assay [12] has as its target T2, D(2) dopamine receptor. Kind of assay: The compound was tested in vitro for its binding affinity towards Dopamine receptor D2.

Chain of Sigma non-opioid intracellular receptor 1 (O55242 whole entry): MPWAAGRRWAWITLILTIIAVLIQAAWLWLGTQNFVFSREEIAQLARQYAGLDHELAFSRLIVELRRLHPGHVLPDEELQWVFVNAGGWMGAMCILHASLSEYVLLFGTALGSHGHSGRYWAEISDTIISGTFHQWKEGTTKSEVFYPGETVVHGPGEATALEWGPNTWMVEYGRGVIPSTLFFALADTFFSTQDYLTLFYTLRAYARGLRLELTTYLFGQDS
T2 sequence (P61168 whole entry): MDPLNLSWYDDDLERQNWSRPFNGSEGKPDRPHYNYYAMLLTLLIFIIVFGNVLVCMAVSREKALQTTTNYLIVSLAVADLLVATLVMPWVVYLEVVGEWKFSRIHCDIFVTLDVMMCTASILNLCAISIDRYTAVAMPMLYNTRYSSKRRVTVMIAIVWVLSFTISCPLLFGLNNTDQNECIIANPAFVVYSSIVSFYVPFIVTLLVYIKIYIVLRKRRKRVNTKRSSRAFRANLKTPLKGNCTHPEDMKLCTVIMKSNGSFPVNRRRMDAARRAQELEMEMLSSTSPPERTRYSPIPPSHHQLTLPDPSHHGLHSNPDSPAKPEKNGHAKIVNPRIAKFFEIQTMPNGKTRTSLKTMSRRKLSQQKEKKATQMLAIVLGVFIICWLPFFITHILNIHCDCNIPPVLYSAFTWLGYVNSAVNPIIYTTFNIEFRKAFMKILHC
Chain of D(1A) dopamine receptor (Q61616 whole entry): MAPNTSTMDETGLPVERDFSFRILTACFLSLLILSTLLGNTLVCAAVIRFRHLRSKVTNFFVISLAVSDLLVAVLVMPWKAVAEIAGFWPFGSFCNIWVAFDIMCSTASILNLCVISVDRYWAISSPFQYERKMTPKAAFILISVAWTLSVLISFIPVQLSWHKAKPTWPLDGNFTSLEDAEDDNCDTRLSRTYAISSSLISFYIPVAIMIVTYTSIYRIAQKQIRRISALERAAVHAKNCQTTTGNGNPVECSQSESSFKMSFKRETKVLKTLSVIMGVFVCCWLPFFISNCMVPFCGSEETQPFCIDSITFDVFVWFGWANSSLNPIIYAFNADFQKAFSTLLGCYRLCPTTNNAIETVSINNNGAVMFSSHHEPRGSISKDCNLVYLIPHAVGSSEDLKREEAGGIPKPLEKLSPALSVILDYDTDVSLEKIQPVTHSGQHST

For orientation: ED50 means the dose at which the effect has come halfway, by size or by number of responders. Higher therefore signals a need for a large dose. As usually defined, the Ki is the dissociation constant of the complex between target and ligand, obtained from inhibition or displacement. The low end stands for a stronger hold on the target, the high end for a looser hold on the target. One may read the IC50 as the point on the concentration scale where inhibition reaches its midpoint. Low values mean greater potency in that assay, high ones weaker potency in that assay. Turning to `N#Cc1ccc(C(=O)CC2CCN(CC3CC3)CC2)cc1.O=C(O)/C=C/C(=O)O`, the ED50 is 5.3 mg/kg in the assay listed under Rattus norvegicus [1]; 22.3 mg/kg in the assay filed under Rattus norvegicus [2]; more than 90 mg/kg in the assay filed under Mus musculus [3]; 0.8 mg/kg in the assay filed under Mus musculus [4]; 0.44 mg/kg in [5]. Besides, the Ki in assay [6] was more than 10000 nM; in assay [8], 11 nM; at D(1A) dopamine receptor, more than 10 µM. On D(2) dopamine receptor [7], this molecule gave an IC50 of more than 10000 nM.
Regarding `Cl.O.O=C(CC1CCN(CC2CC2)CC1)c1ccc(C(F)(F)F)cc1`, the results for the ED50 in the assay filed under Mus musculus [3], in the assay listed under Mus musculus [4] and in the assay listed under Mus musculus [9] were more than 30 mg/kg, 6.6 mg/kg and more than 30 mg/kg, respectively. The Ki in assay [6] came out at 278 nM; in assay [8], 45 nM. For the same molecule, the IC50 on D(2) dopamine receptor [7] was more than 10000 nM.
`O.O=C(CC1CCN(Cc2ccccc2)CC1)c1ccc(F)cc1.O=C(O)/C=C\C(=O)O`: the ED50 in the assay listed under Rattus norvegicus [2] stood at 2.8 mg/kg; in the assay listed under Mus musculus [3], 18 mg/kg; in the assay filed under Mus musculus [4], 4.8 mg/kg; in the assay listed under Mus musculus [10] it was 8.6 mg/kg. For the same molecule, the Ki was 20 nM in assay [6] and 1 nM in assay [8]. The same molecule displayed an IC50 at D(2) dopamine receptor [7] of 1550 nM.
Turning to `OC(CCCN1CCN(c2ncc(F)cn2)CC1)c1ccc(F)cc1` (stereo unspecified) [BMY-14802], the median effective dose (ED50) in the assay filed under Rattus norvegicus [2] was 2.3 mg/kg; in the assay filed under Mus musculus [3] it was more than 90 mg/kg; in the assay filed under Mus musculus [4], 6 mg/kg; in the assay listed under Mus musculus [9] it was 45 mg/kg. The Ki worked out at 410 nM in assay [6] and 174 nM in assay [8]. At D(2) dopamine receptor [7], the 50% inhibitory concentration (IC50) amounted to 2430 nM.
`Br.O=C(CC1CCN(CC2CC2)CC1)c1ccc(F)cc1`: the median effective dose (ED50) in the assay filed under Rattus norvegicus [1] came out at 2.4 mg/kg; in the assay filed under Rattus norvegicus [2] it was 1.8 mg/kg; in the assay filed under Mus musculus [3] it was 15 mg/kg; in the assay filed under Mus musculus [4], 0.35 mg/kg; in the assay listed under Mus musculus [9], 1.9 mg/kg. Further, the Ki in assay [6] is 15 nM; in [8], 10 nM.
On to `Br.O=C(CC1CCN(CC2CC2)CC1)c1ccc(Cl)cc1`, for which the ED50 in the assay listed under Rattus norvegicus [2] is 30 mg/kg; in the assay listed under Mus musculus [3] it was more than 30 mg/kg; in the assay listed under Mus musculus [4], 0.46 mg/kg; in the assay listed under Mus musculus [9] it was 14 mg/kg. Besides, the figures for the inhibitory constant (Ki) in [6] and in assay [8] were 495 nM and 8 nM, respectively. Further, the IC50 on D(2) dopamine receptor [7] was found to be 2000 nM.
For `Br.O=C(CC1CCN(CC2CC2)CC1)c1ccc(-c2ccccc2)cc1`, the ED50 in the assay listed under Rattus norvegicus [2] is 10 mg/kg; in the assay filed under Mus musculus [3] it was more than 30 mg/kg; in the assay listed under Mus musculus [4] it was 4.7 mg/kg; in the assay listed under Mus musculus [9], 8.4 mg/kg. Further, the inhibitory constant (Ki) in assay [6] came out at 547 nM; in assay [8] it was 51 nM. In addition, the 50% inhibitory concentration (IC50) on D(2) dopamine receptor [7] came out at 1720 nM.
With `O.O=[N+]([O-])c1ccc(OCC2CCN(CC3CC3)CC2)cc1`, the median effective dose (ED50) is more than 10 mg/kg in the assay filed under Rattus norvegicus [2], more than 30 mg/kg in the assay listed under Mus musculus [3], 0.85 mg/kg in the assay listed under Mus musculus [4] and 1.4 mg/kg in assay [5]. The values for the Ki in assay [6] and in [8] were 215 nM and 13 nM, respectively. The same molecule gave an IC50 at D(2) dopamine receptor [7] of more than 10000 nM.
As for `Cl.Clc1ccc(OCC2CCN(CC3CC3)CC2)cc1`, the median effective dose (ED50) is 27 mg/kg in the assay listed under Rattus norvegicus [2], more than 30 mg/kg in the assay listed under Mus musculus [3], 4.4 mg/kg in the assay listed under Mus musculus [4] and 26 mg/kg in assay [5]. Moreover, the Ki stood at 40 nM in [6] and 4 nM in assay [8]. For the same molecule, the IC50 at D(2) dopamine receptor [7] was more than 10000 nM.
For `CC(C)(C)c1ccc(OCC2CCN(CC3CC3)CC2)cc1`, the ED50 in the assay filed under Mus musculus [3] was more than 30 mg/kg; in the assay filed under Mus musculus [4], less than 30 mg/kg; in the assay filed under Mus musculus [10], more than 30 mg/kg. Further, the inhibition constant (Ki) is more than 1000 nM in assay [6] and 14 nM in assay [8]. The IC50 on D(2) dopamine receptor [7] worked out at 3150 nM.
Turning to `C[C@@H]1CN(CCCn2c3ccccc3c3ccccc32)C[C@H](C)N1` [RIMCAZOLE], the ED50 in the assay listed under Mus musculus [3] was more than 90 mg/kg; in the assay listed under Mus musculus [4], 22 mg/kg; in the assay listed under Mus musculus [9], 48 mg/kg. For the same molecule, the results for the inhibitory constant (Ki) in [6] and in assay [8] were 2842 nM and 820 nM, respectively.
In the case of `Fc1ccc(SCC2CCN(CCC3CC3)CC2)cc1`, the ED50 in the assay filed under Mus musculus [4] is more than 10 mg/kg. In addition, the inhibition constant Ki was 53 nM in [11] and 5 nM in assay [8]. The molecule further gave a 50% inhibitory concentration (IC50) on D(2) dopamine receptor [12] of 1700 nM.
As to `Cl.OC(CC1CCN(Cc2ccccc2)CC1)c1ccc(F)cc1` (stereo unspecified), the ED50 in the assay filed under Rattus norvegicus [2] was 6.8 mg/kg; in the assay listed under Mus musculus [3], more than 30 mg/kg; in the assay filed under Mus musculus [4], 5 mg/kg; in assay [5], 32 mg/kg. For the same molecule, the inhibition constant Ki in assay [6] came out at 323 nM; in assay [8], 8 nM. The molecule further registered a half-inhibitory concentration (IC50) on D(2) dopamine receptor [7] of 5660 nM.
